# Test results from ChEMBL document CHEMBL1649572, “Synergistic interaction between silver nanoparticles and membrane-permeabilizing antimicrobial peptides” (Antimicrob Agents Chemother, 2009).
# Square brackets hold non-standard residues; d marks the D form. Peptide text beside a SMILES is read from it. * marks the point of attachment. Orn = NCCC[C@H](N)C(=O)O; NHCH2CH2OH = OCCN*; For = O=C*
# Legend:
# Escherichia coli [1] = experiment: microbe, parasite or virus in culture; assay type: functional; details: DSM 498
# [2] = system: Acinetobacter calcoaceticus; experiment: microbe, parasite or virus in culture; assay type: functional; details: DSM 586
# Enterobacter helveticus [3] = experiment: microbe, parasite or virus in culture; assay type: functional; details: Franconibacter helveticus, DSM 18396
# Aeromonas bestiarum [4] = experiment: microbe, parasite or virus in culture; assay type: functional; details: DSM 13956
# Proteus myxofaciens [5] = experiment: microbe, parasite or virus in culture; assay type: functional; details: DSM 4482
# Pseudomonas fluorescens [6] = experiment: microbe, parasite or virus in culture; assay type: functional; details: DSM 50090
# Bacillus subtilis [7] = experiment: microbe, parasite or virus in culture; assay type: functional; details: DSM 347
# Kocuria rhizophila [8] = experiment: microbe, parasite or virus in culture; assay type: functional; details: DSM 348
# Micrococcus luteus [9] = experiment: microbe, parasite or virus in culture; assay type: functional; details: DSM 1790
# Escherichia coli [10] = experiment: Antibacterial activity against Escherichia coli DSM 498 in presence of silver nitrate; assay type: functional
# Outline: (§1)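 Two-dimensional (checkerboard) microdilution: AgNO3 or carbon-matrix-stabilized silver nanoparticles (mean diameter 25 nm) crossed with a membrane-active antimicrobial peptide, in salt-free Luria/Miller bouillon. Nanoparticles dissolved in 8 mM Tris/HCl pH 7.6 with 150 mM NaCl. MICs taken alone and in combination; FIC index = MIC(A with B)/MIC(A alone) + MIC(B with A)/MIC(B alone). <0.5 synergy, 0.5–2.0 additive, >2.0 antagonism.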
# [11] = system: Acinetobacter calcoaceticus; experiment: Antibacterial activity against Acinetobacter calcoaceticus DSM 586 in presence of silver nitrate; assay type: functional
# Outline: as §1
# Enterobacter helveticus [12] = experiment: Antibacterial activity against Enterobacter helveticus DSM 18396 in presence of silver nitrate; assay type: functional, Franconibacter helveticus
# Outline: as §1
# Bacillus subtilis [13] = experiment: Antibacterial activity against Bacillus subtilis DSM 347 in presence of silver nitrate; assay type: functional
# Outline: as §1
# Kocuria rhizophila [14] = experiment: Antibacterial activity against Kocuria rhizophila DSM 348 in presence of silver nitrate; assay type: functional
# Outline: as §1
# Micrococcus luteus [15] = experiment: Antibacterial activity against Micrococcus luteus DSM 1790 in presence of silver nitrate; assay type: functional
# Outline: as §1
# Escherichia coli [16] = experiment: Antibacterial activity against Escherichia coli DSM 498 in presence of silver nanoparticles; assay type: functional
# Outline: as §1
# Enterobacter helveticus [17] = experiment: Antibacterial activity against Enterobacter helveticus DSM 18396 in presence of silver nanoparticles; assay type: functional, Franconibacter helveticus
# Outline: as §1
# Bacillus subtilis [18] = experiment: Antibacterial activity against Bacillus subtilis DSM 347 in presence of silver nanoparticles; assay type: functional
# Outline: as §1
# Kocuria rhizophila [19] = experiment: Antibacterial activity against Kocuria rhizophila DSM 348 in presence of silver nanoparticles; assay type: functional
# Outline: as §1
# Micrococcus luteus [20] = experiment: Antibacterial activity against Micrococcus luteus DSM 1790 in presence of silver nanoparticles; assay type: functional
# Outline: as §1
# [21] = Toxicity in human erythrocytes assessed as hemolysis by serial dilution method
# Aeromonas bestiarum [22] = experiment: Antibacterial activity against Aeromonas bestiarum DSM 13956 in presence of silver nitrate; assay type: functional
# Outline: as §1
# Proteus myxofaciens [23] = experiment: Antibacterial activity against Proteus myxofaciens DSM 4482 in presence of silver nitrate; assay type: functional
# Outline: as §1
# Pseudomonas fluorescens [24] = experiment: Antibacterial activity against Pseudomonas fluorescens DSM 50090 in presence of silver nitrate; assay type: functional
# Outline: as §1
# Aeromonas bestiarum [25] = experiment: Antibacterial activity against Aeromonas bestiarum DSM 13956 in presence of silver nanoparticles; assay type: functional
# Outline: as §1
# Proteus myxofaciens [26] = experiment: Antibacterial activity against Proteus myxofaciens DSM 4482 in presence of silver nanoparticles; assay type: functional
# Outline: as §1
# Pseudomonas fluorescens [27] = experiment: Antibacterial activity against Pseudomonas fluorescens DSM 50090 in presence of silver nanoparticles; assay type: functional
# Outline: as §1
# Escherichia coli [28] = details: DSM 498
# [29] = system: Acinetobacter calcoaceticus; details: DSM 586
# Enterobacter helveticus [30] = details: Franconibacter helveticus; DSM 18396
# Aeromonas bestiarum [31] = details: DSM 13956
# Proteus myxofaciens [32] = details: DSM 4482
# Pseudomonas fluorescens [33] = details: DSM 50090
# Bacillus subtilis [34] = details: DSM 347
# Kocuria rhizophila [35] = details: DSM 348
# Micrococcus luteus [36] = details: DSM 1790
Compound,MIC (Escherichia coli [1]),MIC [2],MIC (Enterobacter helveticus [3]),MIC (Aeromonas bestiarum [4]),MIC (Proteus myxofaciens [5]),MIC (Pseudomonas fluorescens [6]),MIC (Bacillus subtilis [7]),MIC (Kocuria rhizophila [8]),MIC (Micrococcus luteus [9]),fractional inhibitory concentration index (FICI) (Escherichia coli [10]),fractional inhibitory concentration index (FICI) [11],fractional inhibitory concentration index (FICI) (Enterobacter helveticus [12]),fractional inhibitory concentration index (FICI) (Bacillus subtilis [13]),fractional inhibitory concentration index (FICI) (Kocuria rhizophila [14]),fractional inhibitory concentration index (FICI) (Micrococcus luteus [15]),fractional inhibitory concentration index (FICI) (Escherichia coli [16]),fractional inhibitory concentration index (FICI) (Bacillus subtilis [18]),fractional inhibitory concentration index (FICI) (Kocuria rhizophila [19]),fractional inhibitory concentration index (FICI) (Micrococcus luteus [20]),HC50 ([21]; human erythrocytes),further results
H-GMASKAGAIAGKIAKVALKAL-NH2,8 mg/L,8 mg/L,8 mg/L,> 256 mg/L,> 256 mg/L,> 256 mg/L,8 mg/L,8 mg/L,4 mg/L,0.67,1.08,0.71,0.92,1.08,0.71,1,0.71,1.01,1,165 µg/mL,fractional inhibitory concentration index (FICI) (Enterobacter helveticus [17]): 0.57
CC(C)C[C@@H]1NC(=O)[C@H](CCCN)NC(=O)[C@H](C(C)C)NC(=O)[C@@H]2CCCN2C(=O)[C@@H](Cc2ccccc2)NC(=O)[C@H](CC(C)C)NC(=O)[C@H](CCCN)NC(=O)[C@H](C(C)C)NC(=O)[C@@H]2CCCN2C(=O)[C@@H](Cc2ccccc2)NC1=O [GRAMICIDIN S] (cyclo(L[dF]PV[Orn]L[dF]PV[Orn])),8 mg/L,16 mg/L,4 mg/L,32 mg/L,16 mg/L,16 mg/L,2 mg/L,4 mg/L,2 mg/L,0.83,0.77,0.32,0.73,0.92,0.92,0.56,0.77,0.83,1.25,10.1 µg/mL,fractional inhibitory concentration index (FICI) (Aeromonas bestiarum [22]): 0.53; fractional inhibitory concentration index (FICI) (Proteus myxofaciens [23]): 0.63; fractional inhibitory concentration index (FICI) (Pseudomonas fluorescens [24]): 0.67; fractional inhibitory concentration index (FICI) (Enterobacter helveticus [17]): 0.44; fractional inhibitory concentration index (FICI) (Aeromonas bestiarum [25]): 0.63; fractional inhibitory concentration index (FICI) (Proteus myxofaciens [26]): 0.38; fractional inhibitory concentration index (FICI) (Pseudomonas fluorescens [27]): 0.48
H-GIGKFLHSAKKFGKAFVGEIMNS-OH [MAGAININ 2],16 mg/L,16 mg/L,8 mg/L,> 256 mg/L,> 256 mg/L,> 256 mg/L,16 mg/L,16 mg/L,16 mg/L,1,0.79,0.71,0.69,0.67,1.02,0.86,0.67,0.96,1.04,202 µg/mL,fractional inhibitory concentration index (FICI) (Enterobacter helveticus [17]): 0.59
POLYMYXIN B [listing 1 of 2 here],,,,,,,,,,,,,,,,,,,,,HC50 ([21]; erythrocyte): 210.7 µg/mL
CC(=O)NC(C)(C)C(=O)N1CCC[C@H]1C(=O)NC(C)(C)C(=O)N[C@@H](C)C(=O)NC(C)(C)C(=O)N[C@@H](C)C(=O)N[C@@H](CCC(N)=O)C(=O)NC(C)(C)C(=O)N[C@H](C(=O)NC(C)(C)C(=O)NCC(=O)N[C@@H](CC(C)C)C(=O)NC(C)(C)C(=O)N1CCC[C@H]1C(=O)N[C@H](C(=O)NC(C)(C)C(=O)NC(C)(C)C(=O)N[C@@H](CCC(=O)O)C(=O)N[C@@H](CCC(N)=O)C(=O)N[C@H](CO)Cc1ccccc1)C(C)C)C(C)C [ALAMETHICIN],256 mg/L,256 mg/L,256 mg/L,256 mg/L,256 mg/L,128 mg/L,8 mg/L,8 mg/L,8 mg/L,0.5,,,1,1,,0.5,0.88,1,,17.9 µg/mL,fractional inhibitory concentration index (FICI) (Pseudomonas fluorescens [24]): 1; fractional inhibitory concentration index (FICI) (Pseudomonas fluorescens [27]): 1
CC(C)C[C@@H](NC(=O)[C@H](C)NC(=O)CNC(=O)[C@@H](NC=O)C(C)C)C(=O)N[C@@H](C)C(=O)N[C@@H](C(=O)N[C@H](C(=O)N[C@@H](C(=O)N[C@@H](Cc1c[nH]c2ccccc12)C(=O)N[C@H](CC(C)C)C(=O)N[C@@H](Cc1c[nH]c2ccccc12)C(=O)N[C@H](CC(C)C)C(=O)N[C@@H](Cc1c[nH]c2ccccc12)C(=O)N[C@H](CC(C)C)C(=O)N[C@@H](Cc1c[nH]c2ccccc12)C(=O)NCCO)C(C)C)C(C)C)C(C)C [GRAMICIDIN A] (For-VGA[dL]A[dV]V[dV]W[dL]W[dL]W[dL]W-NHCH2CH2OH),> 128 mg/L,> 128 mg/L,> 128 mg/L,> 128 mg/L,> 128 mg/L,> 128 mg/L,1 mg/L,1 mg/L,1 mg/L,,,,0.42,0.79,0.88,,0.94,1.04,1.04,2.3 µg/mL,
POLYMYXIN B [listing 2 of 2 here],,,,,,,,,,0.38,0.83,,0.59,0.83,0.58,0.38,0.96,0.61,0.96,,fractional inhibitory concentration index (FICI) (Enterobacter helveticus [12]; Franconibacter helveticus): 0.29; fractional inhibitory concentration index (FICI) (Aeromonas bestiarum [22]): 0.5; fractional inhibitory concentration index (FICI) (Proteus myxofaciens [23]): 0.23; fractional inhibitory concentration index (FICI) (Pseudomonas fluorescens [24]): 0.56; fractional inhibitory concentration index (FICI) (Enterobacter helveticus [17]; Franconibacter helveticus): 0.38; fractional inhibitory concentration index (FICI) (Aeromonas bestiarum [25]): 0.39; fractional inhibitory concentration index (FICI) (Proteus myxofaciens [26]): 0.23; fractional inhibitory concentration index (FICI) (Pseudomonas fluorescens [27]): 0.27; MIC (Escherichia coli [28]): 1 mg/L; MIC [29]: 1 mg/L; MIC (Enterobacter helveticus [30]): 1 mg/L; MIC (Aeromonas bestiarum [31]): 16 mg/L; MIC (Proteus myxofaciens [32]): 16 mg/L; MIC (Pseudomonas fluorescens [33]): 128 mg/L; MIC (Bacillus subtilis [34]): 8 mg/L; MIC (Kocuria rhizophila [35]): 16 mg/L; MIC (Micrococcus luteus [36]): 4 mg/L
